Test results from ChEMBL document CHEMBL5058577, “EUbOPEN Chemogenomics Library 2 (Multiplex)” (2022).

Test system: Fibroblast
Test: Multiplex assay against human fibroblast
Format: toxicity, cell-based
Outline: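 On a CQ1 microscope at 37°C and 5% CO2, live cells were imaged after compound addition. They had been stained at seeding with Hoechst33342, BioTracker Green Microtubule Cytoskeleton Dye, MitoTracker Red and Annexin V Alexa Fluor 680. CellPathfinder machine-learning gating assigned cells to Hoechst high-intensity objects or normal cells, normal cells to healthy, pyknosed or fragmented nuclei, and pyknosed cells to mitotic or apoptotic. Tubulin, mitochondrial-mass and membrane-permeability phenotypes are per cents of healthy-nucleus cells.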

[1] = 12 h, 1 µM, compound concentration 1 uM, replicate 1
[2] = 12 h, 1 µM, compound concentration 1 uM, replicate 2
[3] = 12 h, 10 µM, compound concentration 10 uM, replicate 1
[4] = 12 h, 10 µM, compound concentration 10 uM, replicate 2
[5] = 24 h, 1 µM, compound concentration 1 uM, replicate 1
[6] = 24 h, 1 µM, compound concentration 1 uM, replicate 2
[7] = 24 h, 10 µM, compound concentration 10 uM, replicate 1
[8] = 24 h, 10 µM, compound concentration 10 uM, replicate 2
[9] = 48 h, 1 µM, compound concentration 1 uM, replicate 1
[10] = 48 h, 1 µM, compound concentration 1 uM, replicate 2
[11] = 48 h, 10 µM, compound concentration 10 uM, replicate 1
[12] = 48 h, 10 µM, compound concentration 10 uM, replicate 2

O=C1COc2nccc(-c3ccccc3F)c2CN1Cc1cc(C(F)(F)F)cc(C(F)(F)F)c1
Population Apoptotic (%) [1]: 38%
Population Fragmented Nuclei (%) [1]: 12%
Population Healthy Nuclei (%) [1]: 74%
Population Hoechst High Intensity Objects (%) [1]: 2%
Population Membrane Permeable-Phenotype (%) [1]: 1%
Population Mitochondria Different-Phenotype (%) [1]: 7%
Population Mitotic Cells (%) [1]: 61%
Population Normal (%) [1]: 97%
Population Pyknosed Nuclei (%) [1]: 13%
Population Tubulin-Different-Phenotype (%) [1]: 27%
Total Cell Count [1]: 195
Population Apoptotic (%) [2]: 29%
Population Fragmented Nuclei (%) [2]: 17%
Population Healthy Nuclei (%) [2]: 62%
Population Hoechst High Intensity Objects (%) [2]: 0%
Population Mitochondria Different-Phenotype (%) [2]: 5%
Population Mitotic Cells (%) [2]: 70%
Population Normal (%) [2]: 99%
Population Pyknosed Nuclei (%) [2]: 20%
Population Tubulin-Different-Phenotype (%) [2]: 32%
Total Cell Count [2]: 135
Population Apoptotic (%) [3]: 54%
Population Fragmented Nuclei (%) [3]: 15%
Population Healthy Nuclei (%) [3]: 69%
Population Hoechst High Intensity Objects (%) [3]: 5%
Population Membrane Permeable-Phenotype (%) [3]: 0%
Population Mitochondria Different-Phenotype (%) [3]: 10%
Population Mitotic Cells (%) [3]: 45%
Population Normal (%) [3]: 94%
Population Pyknosed Nuclei (%) [3]: 14%
Population Tubulin-Different-Phenotype (%) [3]: 66%
Total Cell Count [3]: 161
Population Apoptotic (%) [4]: 37%
Population Fragmented Nuclei (%) [4]: 24%
Population Healthy Nuclei (%) [4]: 51%
Population Hoechst High Intensity Objects (%) [4]: 8%
Population Membrane Permeable-Phenotype (%) [4]: 4%
Population Mitochondria Different-Phenotype (%) [4]: 12%
Population Mitotic Cells (%) [4]: 62%
Population Normal (%) [4]: 91%
Population Pyknosed Nuclei (%) [4]: 23%
Population Tubulin-Different-Phenotype (%) [4]: 50%
Total Cell Count [4]: 132
Population Apoptotic (%) [5]: 53%
Population Fragmented Nuclei (%) [5]: 11%
Population Healthy Nuclei (%) [5]: 74%
Population Hoechst High Intensity Objects (%) [5]: 3%
Population Membrane Permeable-Phenotype (%) [5]: 0%
Population Mitochondria Different-Phenotype (%) [5]: 6%
Population Mitotic Cells (%) [5]: 46%
Population Normal (%) [5]: 96%
Population Pyknosed Nuclei (%) [5]: 14%
Population Tubulin-Different-Phenotype (%) [5]: 23%
Total Cell Count [5]: 203
Population Apoptotic (%) [6]: 34%
Population Fragmented Nuclei (%) [6]: 20%
Population Healthy Nuclei (%) [6]: 58%
Population Hoechst High Intensity Objects (%) [6]: 2%
Population Membrane Permeable-Phenotype (%) [6]: 2%
Population Mitochondria Different-Phenotype (%) [6]: 3%
Population Mitotic Cells (%) [6]: 65%
Population Normal (%) [6]: 97%
Population Pyknosed Nuclei (%) [6]: 20%
Population Tubulin-Different-Phenotype (%) [6]: 39%
Total Cell Count [6]: 142
Population Apoptotic (%) [7]: 66%
Population Fragmented Nuclei (%) [7]: 18%
Population Healthy Nuclei (%) [7]: 71%
Population Hoechst High Intensity Objects (%) [7]: 3%
Population Membrane Permeable-Phenotype (%) [7]: 0%
Population Mitochondria Different-Phenotype (%) [7]: 11%
Population Mitotic Cells (%) [7]: 33%
Population Normal (%) [7]: 96%
Population Pyknosed Nuclei (%) [7]: 9%
Population Tubulin-Different-Phenotype (%) [7]: 57%
Total Cell Count [7]: 162
Population Apoptotic (%) [8]: 55%
Population Fragmented Nuclei (%) [8]: 26%
Population Healthy Nuclei (%) [8]: 56%
Population Hoechst High Intensity Objects (%) [8]: 6%
Population Membrane Permeable-Phenotype (%) [8]: 7%
Population Mitochondria Different-Phenotype (%) [8]: 5%
Population Mitotic Cells (%) [8]: 45%
Population Normal (%) [8]: 93%
Population Pyknosed Nuclei (%) [8]: 16%
Population Tubulin-Different-Phenotype (%) [8]: 61%
Total Cell Count [8]: 129
Population Apoptotic (%) [9]: 75%
Population Fragmented Nuclei (%) [9]: 16%
Population Healthy Nuclei (%) [9]: 75%
Population Hoechst High Intensity Objects (%) [9]: 5%
Population Membrane Permeable-Phenotype (%) [9]: 0%
Population Mitochondria Different-Phenotype (%) [9]: 4%
Population Mitotic Cells (%) [9]: 25%
Population Normal (%) [9]: 94%
Population Pyknosed Nuclei (%) [9]: 8%
Population Tubulin-Different-Phenotype (%) [9]: 28%
Total Cell Count [9]: 210
Population Apoptotic (%) [10]: 31%
Population Fragmented Nuclei (%) [10]: 29%
Population Healthy Nuclei (%) [10]: 55%
Population Hoechst High Intensity Objects (%) [10]: 6%
Population Membrane Permeable-Phenotype (%) [10]: 1%
Population Mitochondria Different-Phenotype (%) [10]: 1%
Population Mitotic Cells (%) [10]: 68%
Population Normal (%) [10]: 93%
Population Pyknosed Nuclei (%) [10]: 14%
Population Tubulin-Different-Phenotype (%) [10]: 25%
Total Cell Count [10]: 143
Population Apoptotic (%) [11]: 72%
Population Fragmented Nuclei (%) [11]: 20%
Population Healthy Nuclei (%) [11]: 72%
Population Hoechst High Intensity Objects (%) [11]: 2%
Population Membrane Permeable-Phenotype (%) [11]: 0%
Population Mitochondria Different-Phenotype (%) [11]: 14%
Population Mitotic Cells (%) [11]: 27%
Population Normal (%) [11]: 97%
Population Pyknosed Nuclei (%) [11]: 6%
Population Tubulin-Different-Phenotype (%) [11]: 62%
Total Cell Count [11]: 172
Population Apoptotic (%) [12]: 60%
Population Fragmented Nuclei (%) [12]: 39%
Population Healthy Nuclei (%) [12]: 49%
Population Hoechst High Intensity Objects (%) [12]: 5%
Population Membrane Permeable-Phenotype (%) [12]: 1%
Population Mitochondria Different-Phenotype (%) [12]: 8%
Population Mitotic Cells (%) [12]: 40%
Population Normal (%) [12]: 94%
Population Pyknosed Nuclei (%) [12]: 11%
Population Tubulin-Different-Phenotype (%) [12]: 47%
Total Cell Count [12]: 144
